In ChEMBL document CHEMBL2021884, “Azaindenoisoquinolines as topoisomerase I inhibitors and potential anticancer agents: a systematic study of structure-activity relationships” (2012) one finds inhibition and GI50 data, which are given here for 1 molecule.

Structures are written as SMILES. Active and inactive are the calls of the source. No cut-off for these calls is given here.

Assay [1] concerns the target T1, DNA topoisomerase 1 (Homo sapiens) (UniProt P11387).
T1 sequence (whole entry): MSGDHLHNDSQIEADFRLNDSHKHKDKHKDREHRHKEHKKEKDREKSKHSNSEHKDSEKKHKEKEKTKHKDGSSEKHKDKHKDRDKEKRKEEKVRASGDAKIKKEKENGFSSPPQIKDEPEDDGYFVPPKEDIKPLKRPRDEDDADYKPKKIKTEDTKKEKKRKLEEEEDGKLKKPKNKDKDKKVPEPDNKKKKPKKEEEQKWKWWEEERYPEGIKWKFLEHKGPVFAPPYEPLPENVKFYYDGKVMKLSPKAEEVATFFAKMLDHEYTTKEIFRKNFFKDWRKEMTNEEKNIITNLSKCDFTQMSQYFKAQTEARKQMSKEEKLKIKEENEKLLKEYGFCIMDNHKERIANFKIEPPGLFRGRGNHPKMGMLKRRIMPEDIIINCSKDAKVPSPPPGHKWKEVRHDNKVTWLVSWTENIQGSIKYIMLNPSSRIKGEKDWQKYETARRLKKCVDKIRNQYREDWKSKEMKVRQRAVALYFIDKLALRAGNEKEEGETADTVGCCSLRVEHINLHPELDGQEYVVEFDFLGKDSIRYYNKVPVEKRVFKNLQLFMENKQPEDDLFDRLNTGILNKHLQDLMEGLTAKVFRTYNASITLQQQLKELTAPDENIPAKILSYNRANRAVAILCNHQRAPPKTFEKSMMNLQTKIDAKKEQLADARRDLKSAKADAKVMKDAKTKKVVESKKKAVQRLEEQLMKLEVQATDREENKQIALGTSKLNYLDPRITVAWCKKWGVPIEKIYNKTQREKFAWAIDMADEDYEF
Put plainly: Inhibition of human recombinant topoisomerase 1-mediated DNA cleavage using [32P]-3'-end-labeled 117-bp DNA fragment as substrate at 100 uM after 20 mins by SDS-PAGE analysis. Summed up: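 Human recombinant Top1 purified from baculovirus. Substrate: 117-bp oligonucleotide 3′-end-labeled by Klenow fill-in with [α-32P]dGTP, ~2 nM. Compounds tested at 0.1–100 μM. Stopped with 0.5% SDS plus formamide loading dye. Cleavage sites scored on gel.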

In a further assay the test system is MCF7. Put plainly: Growth inhibition of human MCF7 cells after 48 hrs by sulforhodamine B assay. The class given is functional. The conditions noted are these: MCF7, 48 h. Summed up:
(§1)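 NCI 60-cell-line screen: cells exposed 48 h to five 10-fold dilutions starting at 100 μM (range 10−4 to 10−8 M), then stained with sulforhodamine B. Optical densities relative to control plotted against log concentration. GI50 interpolated between points above and below 50% growth. Single determinations.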
On the technique in general: The SRB assay estimates cell density from bound dye.

A further assay relates to SF-539. Put plainly: Growth inhibition of human SF539 cells after 48 hrs by sulforhodamine B assay. The class given is functional. The conditions noted are these: SF-539, 48 h. Summed up: as §1
The subject of another assay is UACC-62. Put plainly: Growth inhibition of human UACC62 cells after 48 hrs by sulforhodamine B assay. The conditions noted are these: UACC-62, 48 h. The class given is functional. Summed up:
as §1

The next assay deals with SN12C. Put plainly: Growth inhibition of human SN12C cells after 48 hrs by sulforhodamine B assay. It is filed as functional. Summed up:
as §1

A further assay concerns DU-145. The assay is described as follows: Growth inhibition of human DU145 cells after 48 hrs by sulforhodamine B assay. It is filed as functional. The conditions noted are these: DU-145, 48 h. A digest of the protocol:
as §1

A further assay deals with HOP-62. Put plainly: Growth inhibition of human HOP62 cells after 48 hrs by sulforhodamine B assay. It is filed as functional. The conditions noted are these: HOP-62, 48 h. Summed up: as §1

As for `COc1cc2c3c(n(C)c(=O)c2cc1OC)-c1cc2c(cc1C3=O)OCO2`, in assay [1], the inhibition entry was “Active”. Moreover, the GI50 (as a rule, the concentration giving 50% growth inhibition) in the assay on MCF7 amounted to 1.9 µM; in the assay with SF-539, 1.7 µM; in the assay with UACC-62, 0.56 µM; in the assay on SN12C, 26 µM; with DU-145 it was 4.8 µM; in the assay with HOP-62, 2.8 µM.
